Laboratory results taken from EPA's CvTdb concentration-time database.

How the values were obtained:
Rat [1] = assay: concentration in plasma after dosing; conditions: 10 min; dosed: Pyridine; 10 mg/kg; oral; Male; F344
Rat [2] = assay: concentration in plasma after dosing; conditions: dosed: Pyridine, 25 mg/kg, oral, Female, Harlan Sprague-Dawley
Mouse [3] = assay: concentration in plasma after dosing; conditions: 2.5 min; dosed: 2-Hydroxy-4-methoxybenzophenone; 250 mg/kg; oral; Female; B6C3F1
Mouse [4] = assay: concentration in plasma after dosing; conditions: 2 h; dosed: 2-Hydroxy-4-methoxybenzophenone; 500 mg/kg; oral; Female; B6C3F1
Rat [5] = assay: concentration in plasma after dosing; conditions: dosed: 2-Hydroxy-4-methoxybenzophenone, 100 mg/kg, oral, Female, F344
Mouse [6] = assay: concentration in plasma after dosing; conditions: 10 min; dosed: 2-Hydroxy-4-methoxybenzophenone; 50 mg/kg; iv; Female; B6C3F1
Mouse [7] = assay: concentration in plasma after dosing; conditions: 10 min; dosed: 2-Hydroxy-4-methoxybenzophenone; 50 mg/kg; iv; Female; B6C3F1; remark: listed apart in the source
Mouse [8] = assay: concentration in plasma after dosing; conditions: 0.25 h; dosed: 2-Hydroxy-4-methoxybenzophenone; 500 mg/kg; oral; Male; B6C3F1
Rat [9] = assay: concentration in brain after dosing; conditions: 2 min; dosed: alpha-Thujone; 50 mg/kg; oral; Female; Harlan Sprague Dawley
Rat [10] = assay: concentration in brain after dosing; conditions: 2 h; dosed: 76231-76-0; 3.0 mg/kg; iv; Female; F344
Rat [11] = assay: concentration in brain after dosing; conditions: 6 h; dosed: alpha-Thujone; 50 mg/kg; oral; Female; Harlan Sprague Dawley
Rat [12] = assay: concentration in plasma after dosing; conditions: 5 min; dosed: alpha-Thujone; 25 mg/kg; oral; Male; Harlan Sprague Dawley
Rat [13] = assay: concentration in brain after dosing; conditions: 5 min; dosed: alpha-Thujone; 50 mg/kg; oral; Female; Harlan Sprague Dawley
Rat [14] = assay: concentration in brain after dosing; conditions: 2 min; dosed: alpha-Thujone; 50 mg/kg; oral; Male; Harlan Sprague Dawley
Rat [15] = assay: concentration in brain after dosing; conditions: 1.5 h; dosed: alpha-Thujone; 25 mg/kg; oral; Male; Harlan Sprague Dawley
Rat [16] = assay: concentration in plasma after dosing; conditions: 3 h; dosed: alpha-Thujone; 50 mg/kg; oral; Male; Harlan Sprague Dawley
Rat [17] = assay: concentration in brain after dosing; conditions: 6 h; dosed: alpha-Thujone; 50 mg/kg; oral; Female; Harlan Sprague Dawley; remark: listed apart in the source
Rat [18] = assay: concentration in plasma after dosing; conditions: 0.5 h; dosed: alpha-Thujone; 50 mg/kg; oral; Female; Harlan Sprague Dawley
Rat [19] = assay: concentration in brain after dosing; conditions: 3 h; dosed: Perfluorohexane-1-sulphonic acid – potassium salt; 16 mg/kg; oral; Female; F344
Rat [20] = assay: concentration in liver after dosing; conditions: 6 h; dosed: Perfluorohexane-1-sulphonic acid – potassium salt; 16 mg/kg; oral; Female; F344
Rat [21] = assay: concentration in liver after dosing; conditions: 528 h; dosed: Perfluorohexane-1-sulphonic acid – potassium salt; 16 mg/kg; oral; Female; F344
Rat [22] = assay: concentration in liver after dosing; conditions: 1200 h; dosed: Perfluorohexane-1-sulphonic acid – potassium salt; 16 mg/kg; oral; Male; Harlan Sprague Dawley
Rat [23] = assay: concentration in liver after dosing; conditions: 12 h; dosed: Perfluorohexane-1-sulphonic acid – potassium salt; 16 mg/kg; oral; Female; F344
Rat [24] = assay: concentration in brain after dosing; conditions: 6 h; dosed: Perfluorohexane-1-sulphonic acid – potassium salt; 16 mg/kg; oral; Female; Harlan Sprague Dawley
Rat [25] = assay: concentration in kidney after dosing; conditions: 192 h; dosed: Perfluorohexane-1-sulphonic acid – potassium salt; 16 mg/kg; oral; Female; F344
Rat [26] = assay: concentration in plasma after dosing; conditions: 10 min; dosed: 2,4-Dichlorophenoxyacetic acid; 2.0 mg/kg; iv; Male; Sprague-Dawley
Hamster [27] = assay: concentration in plasma after dosing; conditions: dosed: 2,4-Dichlorophenoxyacetic acid, 40 mg/kg, oral, Male, Syrian Golden
Summary of the method: (§1)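 Data points giving concentration or amount against time came from published in vivo toxicokinetic studies and from two structured collections. PubMed searching, classifier screening and manual review located the studies. Most points were digitised from plot screenshots using WebPlotDigitizer, the rest were copied from tables, and all keep their reported units.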

Hamster [28] = assay: concentration in plasma after dosing; conditions: dosed: 2,4-Dichlorophenoxyacetic acid, 2.0 mg/kg, oral, Male, Syrian Golden
Summary of the method: as §1

Rat [29] = assay: concentration in plasma after dosing; conditions: 0.25 h; dosed: Primidone; 30 mg/kg; oral; Female; F344
Rat [30] = assay: concentration in plasma after dosing; conditions: 9 h; dosed: Primidone; 80 mg/kg; oral; Female; F344
Rat [31] = assay: concentration in plasma after dosing; conditions: 0.5 h; dosed: Primidone; 130 mg/kg; oral; Female; F344
Rat [32] = assay: concentration in plasma after dosing; conditions: 12 h; dosed: Primidone; 30 mg/kg; oral; Female; F344
Rat [33] = assay: concentration in plasma after dosing; conditions: 12 h; dosed: Primidone; 130 mg/kg; oral; Male; Harlan Sprague Dawley
Rat [34] = assay: concentration in plasma after dosing; conditions: 18 h; dosed: Primidone; 80 mg/kg; oral; Female; F344
Rat [35] = assay: concentration in plasma after dosing; conditions: 0.25 h; dosed: Primidone; 30 mg/kg; oral; Male; F344

c1ccncc1 [Pyridine]
Conditions | concentration in plasma [µg/mL]
Rat [1] | 5.48

Rat [2]
Conditions | concentration in plasma [µg/mL]
1 h | 21.4
8 h | 15.2

O=C(c1ccccc1)c1ccc(O)cc1O [2,4-Dihydroxybenzophenone]
Conditions | concentration in plasma [µg/mL]
Mouse [3] | 0.0531
Mouse [4] | 0.135
Mouse [6] | 1.61
Mouse [7] | 2.27
Mouse [8] | 2.74

Rat [5]
Conditions | concentration in plasma [µg/mL]
3 h | 0.0674
10 min | 0.0583

CC(C)[C@]12CC(=O)[C@H](C)[C@H]1C2 [alpha-Thujone]
Conditions | concentration in brain [ng/g] | concentration in plasma [ng/mL]
Rat [9] | 87.7 | –
Rat [10] | 19.3 | –
Rat [11] | 165 | –
Rat [12] | – | 247
Rat [13] | 996 | –
Rat [14] | 385 | –
Rat [15] | 234 | –
Rat [16] | – | 357
Rat [17] | 42.5 | –
Rat [18] | – | 433

O=S(=O)([O-])C(F)(F)C(F)(F)C(F)(F)C(F)(F)C(F)(F)C(F)(F)F.[K+] [Perfluorohexane-1-sulphonic acid – potassium salt]
Conditions | concentration in brain [ng/g] | concentration in kidney [ng/g] | concentration in liver [ng/g]
Rat [19] | 1600 | – | –
Rat [20] | – | – | 80400
Rat [21] | – | – | 20900
Rat [22] | – | – | 15500
Rat [23] | – | – | 75600
Rat [24] | 1100 | – | –
Rat [25] | – | 15300 | –

O=C(O)COc1ccc(Cl)cc1Cl [2,4-Dichlorophenoxyacetic acid]
Conditions | concentration in plasma [µg/mL]
Rat [26] | 13.2

concentration in plasma [µg/mL]
Conditions | Hamster [27] | Hamster [28]
0.25 h | 57 | –
0.5 h | 88 | –
1 h | 40.7 | –
1.5 h | 16.6 | –
2 h | 12 | –
2.5 h | – | 0.2
4 h | 3.73 | –
5 min | 26.6 | 2.77
6 h | 1.4 | –
10 h | 34.3 | –
10 min | – | 10.3

CCC1(c2ccccc2)C(=O)NCNC1=O [Primidone]
Conditions | concentration in plasma [µg/mL]
Rat [29] | 12.3
Rat [30] | 21.6
Rat [31] | 18.8
Rat [32] | 5.5
Rat [33] | 17.8
Rat [34] | 1.6
Rat [35] | 8.9
